In ChEMBL document CHEMBL1144880, “Identification of phenylisoxazolines as novel and viable antibacterial agents active against Gram-positive pathogens” (J Med Chem, 2003):
Values after ≈ are worked out from the molar mass of the structure shown.

Legend:
Enterococcus faecalis = assay: In vitro minimum inhibitory concentration (MIC) against Enterococcus faecalis UC9217; type: functional
In short: (§1)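 MIC determined by standard broth microdilution, defined as the lowest drug concentration (µg/mL) inhibiting visible growth.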

Escherichia coli = assay: In vitro minimum inhibitory concentration (MIC) against Escherichia coli UC6674; type: functional; in short: as §1
Haemophilus influenzae = assay: In vitro minimum inhibitory concentration (MIC) against Haemophilus influenzae UC30063; type: functional; in short: as §1
Moraxella catarrhalis = assay: In vitro minimum inhibitory concentration (MIC) against Moraxella catarrhalis UC30610; type: functional; in short: as §1
Streptococcus pneumoniae = assay: In vitro minimum inhibitory concentration (MIC) against Streptococcus pneumoniae UC9912; type: functional; in short: as §1
Staphylococcus aureus [1] = assay: In vitro minimum inhibitory concentration (MIC) against Staphylococcus aureus UC12673; type: functional; in short: as §1
Staphylococcus aureus [2] = assay: In vitro minimum inhibitory concentration (MIC) against Staphylococcus aureus UC9213; type: functional; in short: as §1
[3] = system: Staphylococcus epidermidis; assay: In vitro minimum inhibitory concentration (MIC) against Staphylococcus epidermidis UC12084; type: functional; in short: as §1
Mus musculus = assay: In Vivo effective dose required for antibacterial activity in a systemic mouse infection model (SMIM) upon peroral administration against Staphylococcus aureus UC9213; type: functional; conditions: po
In short: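 Compound was given orally at 1 and 5 h after infection. Deaths were monitored for at least 6 days, and ED50 (dose curing 50% of mice) was calculated by probit analysis.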

[4] = Tmax value in Male Sprague-Dawley Rat at dose 25 (mg/kg po) [tmax (h)]; type: ADME, organism-based; conditions: in vivo
In short: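 Male Sprague-Dawley rats dosed intravenously or orally. Intact compound measured in plasma by HPLC-UV after protein-precipitation sample preparation. Half-life reported as harmonic mean apparent terminal disposition half-life. Bioavailability is absolute oral bioavailability. Some comparator values are archival data.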

Rattus norvegicus = organism: Rattus norvegicus; assay: Compound was evaluated for metabolic stability via In vitro Rat 5E6 cell at 50 uM concentration; type: functional

| MIC (Enterococcus faecalis) [µg/mL] | MIC (Escherichia coli) [µg/mL] | MIC (Haemophilus influenzae) [µg/mL] | MIC (Moraxella catarrhalis) [µg/mL] | MIC (Streptococcus pneumoniae) [µg/mL] | MIC (Staphylococcus aureus [1]) [µg/mL] | MIC (Staphylococcus aureus [2]) [µg/mL] | MIC [3] [µg/mL] | Compound | ED50 (Mus musculus) [mg/kg] | Tmax [4] [min] | Remaining at 40 min (Rattus norvegicus) [%] |
| --- | --- | --- | --- | --- | --- | --- | --- | --- | --- | --- | --- |
| 8 (≈ 21.1 µM) | > 16 | > 16 | 16 (≈ 42.3 µM) | 2 (≈ 5.29 µM) | 8 (≈ 21.1 µM) | 8 (≈ 21.1 µM) | 4 (≈ 10.6 µM) | CC(=O)NCC1CC(c2ccc(N3CCN(C(=O)CO)CC3)c(F)c2)=NO1 (racemic) |  |  |  |
| 2 (≈ 5.05 µM) | > 16 | 16 (≈ 40.4 µM) | 8 (≈ 20.2 µM) | 0.5 (≈ 1.26 µM) | 1 (≈ 2.52 µM) | 2 (≈ 5.05 µM) | 0.5 (≈ 1.26 µM) | CC(=O)NC[C@H]1CC(c2cc(F)c(N3CCN(C(=O)CO)CC3)c(F)c2)=NO1 | 5 |  |  |
| 2 (≈ 6.77 µM) | > 16 | 16 (≈ 54.2 µM) | 8 (≈ 27.1 µM) | 0.25 (≈ 0.846 µM) | 2 (≈ 6.77 µM) | 1 (≈ 3.39 µM) | 0.5 (≈ 1.69 µM) | CC(=O)NC[C@H]1CC(c2ccc(-c3ccncc3)cc2)=NO1 |  |  |  |
| 8 (≈ 25 µM) | > 16 | > 16 | > 16 | 2 (≈ 6.24 µM) | 4 (≈ 12.5 µM) | 8 (≈ 25 µM) | 2 (≈ 6.24 µM) | CC(=O)NC[C@H]1CC(c2cc(F)c(-n3ccnc3)c(F)c2)=NO1 |  |  |  |
| > 16 | > 16 | > 16 | > 16 | > 16 | > 16 | > 16 | > 16 | CC(=O)NC[C@@H]1CC(c2ccc(N3CCN(C(=O)CO)CC3)c(F)c2)=NO1 |  |  |  |
| 4 (≈ 13.3 µM) | > 16 | > 16 | 16 (≈ 53.1 µM) | 0.5 (≈ 1.66 µM) | 2 (≈ 6.64 µM) | 2 (≈ 6.64 µM) | 0.5 (≈ 1.66 µM) | CC(=O)NC[C@H]1CC(c2ccc(-n3cccc3)c(F)c2)=NO1 |  |  |  |
| 8 (≈ 23.8 µM) | > 16 | > 16 | > 16 | 2 (≈ 5.95 µM) | 4 (≈ 11.9 µM) | 4 (≈ 11.9 µM) | 2 (≈ 5.95 µM) | C/C(S)=N/C[C@H]1CC(c2cc(F)c(-n3ccnc3)c(F)c2)=NO1 |  |  |  |
| > 16 | > 16 | > 16 | > 16 | > 16 | > 16 | > 16 | > 16 | CC(=O)NC[C@H]1CC(c2ccc(F)c(F)c2)=NO1 |  |  |  |
| 16 (≈ 44.4 µM) | > 16 | > 16 | > 16 | 4 (≈ 11.1 µM) | 8 (≈ 22.2 µM) | 16 (≈ 44.4 µM) | 4 (≈ 11.1 µM) | CC(=O)NCC1CC(c2ccc(N3CCN(C(=O)CO)CC3)cc2)=NO1 (stereo unspecified) |  |  |  |
| > 16 | > 16 | > 16 | > 16 | > 16 | > 16 | > 16 | > 16 | CC(=O)NC[C@@H]1CC(c2ccc(C3=CCN(C(=O)CO)CC3)cc2)=NO1 |  |  |  |
| 4 (≈ 11.8 µM) | > 16 | > 16 | 8 (≈ 23.6 µM) | 1 (≈ 2.95 µM) | 4 (≈ 11.8 µM) | 4 (≈ 11.8 µM) | 2 (≈ 5.89 µM) | CC(=O)NC[C@H]1CC(c2cc(F)c(N3CCOCC3)c(F)c2)=NO1 | > 20 |  |  |
| 16 (≈ 52.9 µM) | > 16 | > 16 | > 16 | 4 (≈ 13.2 µM) | 16 (≈ 52.9 µM) | 16 (≈ 52.9 µM) | 4 (≈ 13.2 µM) | CC(=O)NC[C@H]1CC(c2ccc(-n3cccn3)c(F)c2)=NO1 |  |  |  |
| 8 (≈ 26.2 µM) | > 16 | > 16 | > 16 | 2 (≈ 6.55 µM) | 4 (≈ 13.1 µM) | 4 (≈ 13.1 µM) | 4 (≈ 13.1 µM) | CC(=O)NC[C@H]1CC(c2ccc(N3CCCC3)c(F)c2)=NO1 |  |  |  |
| > 16 | > 16 | > 16 | > 16 | > 16 | > 16 | > 16 | > 16 | CC(=O)NC[C@@H]1CC(c2cc(F)c(N3CCOCC3)c(F)c2)=NO1 |  |  |  |
| 16 (≈ 44.8 µM) | > 16 | > 16 | > 16 | 4 (≈ 11.2 µM) | 16 (≈ 44.8 µM) | 16 (≈ 44.8 µM) | 8 (≈ 22.4 µM) | COC(=O)N1CC=C(c2ccc(C3=NOC(CNC(C)=O)C3)cc2)CC1 (stereo unspecified) |  |  |  |
| 8 (≈ 23.6 µM) | > 16 | > 16 | 16 (≈ 47.2 µM) | 2 (≈ 5.89 µM) | 8 (≈ 23.6 µM) | 8 (≈ 23.6 µM) | 4 (≈ 11.8 µM) | CC(=O)NCC1CC(c2cc(F)c(N3CCOCC3)c(F)c2)=NO1 (racemic) |  |  |  |
| 1 (≈ 2.81 µM) | > 16 | 16 (≈ 45 µM) | 2 (≈ 5.63 µM) | 0.25 (≈ 0.703 µM) | 1 (≈ 2.81 µM) | 1 (≈ 2.81 µM) | 0.25 (≈ 0.703 µM) | C/C(S)=N/C[C@H]1CC(c2cc(F)c(N3CCOCC3)c(F)c2)=NO1 | > 20 |  |  |

Continued, molecule first:

| Compound | MIC (Enterococcus faecalis) [µg/mL] | MIC (Escherichia coli) [µg/mL] | MIC (Haemophilus influenzae) [µg/mL] | MIC (Moraxella catarrhalis) [µg/mL] | MIC (Streptococcus pneumoniae) [µg/mL] | MIC (Staphylococcus aureus [1]) [µg/mL] | MIC (Staphylococcus aureus [2]) [µg/mL] | MIC [3] [µg/mL] | ED50 (Mus musculus) [mg/kg] | Tmax [4] [min] | Remaining at 40 min (Rattus norvegicus) [%] |
| --- | --- | --- | --- | --- | --- | --- | --- | --- | --- | --- | --- |
| COc1ccc(-c2ccc(C3=NOC(CNC(C)=O)C3)cc2)ccc1=O (stereo unspecified) | 4 (≈ 11.4 µM) | > 16 | > 16 | > 16 | 0.5 (≈ 1.42 µM) | 4 (≈ 11.4 µM) | 4 (≈ 11.4 µM) | 2 (≈ 5.68 µM) | 15.4 |  |  |
| CC(=O)NC[C@H]1CN(c2ccc(N3CCOCC3)c(F)c2)C(=O)O1 [LINEZOLID] |  | > 32 | 16 (≈ 47.4 µM) | 8 (≈ 23.7 µM) |  |  |  | 1 (≈ 2.96 µM) |  | 18.6 | 97 |
| CC(=O)NC[C@H]1CC(c2ccc(-n3cc(C#N)cn3)c(F)c2)=NO1 | 4 (≈ 12.2 µM) | > 16 | 16 (≈ 48.9 µM) | 8 (≈ 24.4 µM) | 0.5 (≈ 1.53 µM) | 2 (≈ 6.11 µM) | 2 (≈ 6.11 µM) | 1 (≈ 3.06 µM) |  |  |  |
| CC(=O)NCC1CC(c2ccc(C3=CCN(C(C)=O)CC3)cc2)=NO1 (stereo unspecified) | 8 (≈ 23.4 µM) | > 16 | > 16 | > 16 | 2 (≈ 5.86 µM) | 8 (≈ 23.4 µM) | 8 (≈ 23.4 µM) | 4 (≈ 11.7 µM) |  |  |  |
| CC(=O)NC[C@H]1CC(c2ccc(-n3ccnc3)c(F)c2)=NO1 | 4 (≈ 13.2 µM) | > 16 | > 16 | 16 (≈ 52.9 µM) | 1 (≈ 3.31 µM) | 2 (≈ 6.62 µM) | 2 (≈ 6.62 µM) | 1 (≈ 3.31 µM) |  |  |  |
| COC(=O)N1CC=C(c2ccc(-c3cc(CNC(C)=O)on3)cc2)CC1 | > 16 | > 16 | > 16 | > 16 | > 16 | > 16 | > 16 | > 16 |  |  |  |
| CC(=O)NCC1CC(c2ccc(C3=CCN(C(=O)CO)CC3)cc2)=NO1 (racemic) | 8 (≈ 22.4 µM) | > 16 | > 16 | > 16 | 2 (≈ 5.6 µM) | 4 (≈ 11.2 µM) | 4 (≈ 11.2 µM) | 4 (≈ 11.2 µM) |  |  |  |
| C/C(S)=N/C[C@H]1CC(c2ccc(-n3cccc3)c(F)c2)=NO1 | 1 (≈ 3.15 µM) | > 16 | > 16 | 4 (≈ 12.6 µM) | 0.5 (≈ 1.58 µM) | 1 (≈ 3.15 µM) | 1 (≈ 3.15 µM) | 0.5 (≈ 1.58 µM) |  |  |  |
| CC(=O)NC[C@H]1CC(c2ccc(-n3ccc(C#N)c3)c(F)c2)=NO1 | 1 (≈ 3.06 µM) | > 16 | 16 (≈ 49 µM) | 4 (≈ 12.3 µM) | < 0.125 | 0.5 (≈ 1.53 µM) | 1 (≈ 3.06 µM) | 0.25 (≈ 0.766 µM) |  |  |  |
| CC(=O)NC[C@H]1CC(c2cc(F)c(N3CCNCC3)c(F)c2)=NO1 | 4 (≈ 11.8 µM) | > 16 | 8 (≈ 23.6 µM) | 8 (≈ 23.6 µM) | 0.25 (≈ 0.739 µM) | 4 (≈ 11.8 µM) | 4 (≈ 11.8 µM) | 0.5 (≈ 1.48 µM) |  |  |  |
| CC(=O)NCC1CC(c2cc(F)c(N3CCOCC3)c(Cl)c2)=NO1 (stereo unspecified) | 16 (≈ 45 µM) | > 16 | > 16 | > 16 | 4 (≈ 11.2 µM) | 8 (≈ 22.5 µM) | 8 (≈ 22.5 µM) | 8 (≈ 22.5 µM) |  |  |  |
| CC(=O)NC[C@H]1CC(c2ccc(C3=CCN(C(=O)CO)CC3)cc2)=NO1 | 4 (≈ 11.2 µM) | > 16 | > 16 | 8 (≈ 22.4 µM) | 0.5 (≈ 1.4 µM) | 2 (≈ 5.6 µM) | 2 (≈ 5.6 µM) | 1 (≈ 2.8 µM) | 6 |  |  |
| CC(=O)NCC1CC(c2ccc(Br)cc2)=NO1 (stereo unspecified) | > 16 | > 16 | > 16 | > 16 | > 16 | > 16 | > 16 | > 16 |  |  |  |
| CC(=O)NC[C@H]1CC(c2ccc(-n3cncn3)c(F)c2)=NO1 | > 16 | > 16 | > 16 | > 16 | 4 (≈ 13.2 µM) | 16 (≈ 52.8 µM) | > 16 | 8 (≈ 26.4 µM) |  |  |  |
